Activity calls are given as the source filed them. The calls are words filed in the database; no cut-off is given here.
How the values were obtained:
Assay type in all cases: nucleic-acid assay
Conditions in all cases: Bos taurus
[1] = system: Nucleic Acid; assay: Binding affinity to calf thymus DNA assessed as change in melting temperature by thermal denaturation assay
Method in brief: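 CT DNA alone or with alkaloid, 10 mM citrate-phosphate buffer pH 7.0. Absorbance at 260 nm was followed while heating from 20 to 100 °C at 0.5 °C/min in 1 cm quartz cuvettes. ΔTm was taken at saturation.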

[2] = system: Nucleic Acid; assay: Binding affinity to calf thymus DNA assessed as fluorescence quenching by fluorescence spectroscopy analysis
Method in brief: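 Ferrocyanide quenching of alkaloid fluorescence, free and bound to CT DNA, at constant P/D (base pair/alkaloid). KCl and K4[Fe(CN)6] solutions were mixed in different ratios at fixed total ionic strength in 10 mM CP buffer pH 7.0. Intensity was read against rising ferrocyanide. Stern–Volmer quenching constant (Ksv). At least four measurements were averaged per set.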

[3] = system: Nucleic Acid; assay: Binding affinity to calf thymus DNA in citrate-phosphate buffer at pH 7 assessed as change in viscosity by hydrodynamic method
Method in brief: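 Relative viscosity of CT DNA in 10 mM CP buffer pH 7.0 at 20 °C with increasing alkaloid (varying D/P), mixed by slow nitrogen bubbling. Flow times were measured in triplicate to 0.01 s. Contour length increase (L/Lo) was plotted against r.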

[4] = system: Nucleic Acid; assay: Binding affinity to calf thymus DNA in citrate-phosphate buffer at pH 7 by circular dichroism spectral analysis
Method in brief: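 CD spectra of CT DNA titrated with increasing alkaloid in 10 mM CP buffer pH 7.0 at 20 °C. Output is molar ellipticity, [θ] = [θ]obs/10lC.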

ΔTm [1] | KSV [2] | Activity [3] | Activity [4] | SMILES
14 °C | 48 M⁻¹ | Active |  | COc1ccc2cc3[n+](cc2c1OCC(=O)NCc1ccccc1)CCc1cc2c(cc1-3)OCO2.[Cl-]
12 °C | 37 M⁻¹ | Active |  | COc1ccc2cc3[n+](cc2c1OCC(=O)NCCc1ccccc1)CCc1cc2c(cc1-3)OCO2.[Cl-]
9 °C | 90 M⁻¹ | Active | Active | COc1ccc2cc3[n+](cc2c1OC)CCc1cc2c(cc1-3)OCO2.[Cl-] [BERBERINE CHLORIDE]
15.5 °C | 57 M⁻¹ | Active | Active | COc1ccc2cc3[n+](cc2c1OCC(=O)Nc1ccccc1)CCc1cc2c(cc1-3)OCO2.[Cl-]
